The IC50 is the concentration that inhibits the measured activity by half.

Assay [1] in a line: Cytotoxicity against etoposide-resistant human K/VP.5 cells assessed as cell growth inhibition after 72 hrs by MTS assay. It is filed as functional, cell-based. The settings on record: K/VP.5, 72 h. In outline: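 K/VP.5 cells are a K562-derived subline, 26-fold etoposide-resistant, with decreased topoisomerase IIα mRNA and protein. Cells were grown in suspension in αMEM with 10% fetal calf serum. Drugs were given from DMSO stocks, with final DMSO typically 0.4% or less. Read-out was MTS absorbance after 72 h. Typically nine concentrations were run in duplicate on two days. IC50 came from a four-parameter logistic fit.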
On the technique in general: Tetrazolium dyes change colour on reduction, which living cells bring about.

The next assay deals with MCF7. The assay can be described thus: Cytotoxicity against human MCF7 cells assessed as cell growth at 0.005 uM by SRB assay. Format: functional. The settings on record: read-out: Activity. (In general: In SRB staining, fixed cells bind dye roughly in proportion to their protein.)
For another assay, the system named is MDA-MB-231. The assay can be described thus: Cytotoxicity against human MDA-MB-231/ATCC cells assessed as cell growth at 5 uM by SRB assay. Format: functional. To be noted: read-out: Activity.
The next assay has as its system SF-539. Put plainly: Cytotoxicity against human SF539 cells assessed as cell growth at 50 uM by SRB assay. It is filed as functional. The settings on record: read-out: Activity.
A further assay concerns A549. The assay can be described thus: Cytotoxicity against human A549/ATCC cells assessed as cell growth at 5 uM by SRB assay. To be noted: read-out: Activity. Format: functional.
For a further assay, the system named is BT-549. Put plainly: Cytotoxicity against human BT549 cells assessed as cell growth at 0.005 uM by SRB assay. Format: functional. The settings on record: read-out: Activity.
Another assay relates to SK-OV-3. Put plainly: Cytotoxicity against human SKOV3 cells assessed as cell growth at 50 uM by SRB assay. Format: functional. To be noted: read-out: Activity.
In assay [2] the test system is K562. The assay can be described thus: Induction of apoptosis in human K562 cells assessed as increase in caspase 3/7 activity at 1 uM by luminescence analysis. It is filed as functional, cell-based. The settings on record: TDE = time-dependent effect. In outline: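 K562 cells at 2 × 10^5 cells/mL treated with vehicle or 1 µM compound for 24 or 48 h. Lysates assayed with a luminogenic DEVD-aminoluciferin caspase-3/7 substrate and read by luminescence. Four wells (eight for control); unpaired t-test vs control; repeated on two days.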

Assay [3] has as its system CHO. Put plainly: Induction of cell cycle arrest in CHO cells assessed as accumulation at G2/M phase at 1 uM by propidium iodide staining based flow cytometry. Format: functional. The settings on record: Cricetulus griseus.
Assay [4] has as its system K562. The assay can be described thus: Induction of apoptosis in human K562 cells assessed as increase in proportion of apoptotic and apoptotic/necrotic cells at 1 uM after 24 to 48 hrs by annexin V-FITC/propidium iodide staining based two-color fluorescence flow cytometry. Format: functional, cell-based. In outline:
(§1)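 K562 cells (1 × 10^6/mL), untreated or given 1 µM compound (10 µM etoposide control) at 37 °C for 24 h or 48 h. Annexin V-FITC plus propidium iodide two-colour flow cytometry. Cells are scored as viable, apoptotic-only (annexin+/PI−), apoptotic/necrotic (annexin+/PI+) or necrotic.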

For a further assay, the system named is SN12C. The assay can be described thus: Cytotoxicity against human SN12C cells assessed as cell growth at 50 uM by SRB assay. The settings on record: read-out: Activity. Format: functional.
Assay [5] addresses DNA topoisomerase 2-alpha (Homo sapiens) (UniProt P11388). The assay can be described thus: Inhibition of full-length human recombinant topoisomerase 2-alpha-mediated decatenation activity of kDNA at >10 uM by ethidium bromide based gel-assay.
Assay [6] deals with K562. The assay can be described thus: Induction of apoptosis in human K562 cells assessed as decrease in proportion of viable cells at 1 uM after 24 to 48 hrs by annexin V-FITC/propidium iodide staining based two-color fluorescence flow cytometry. Format: functional, cell-based. In outline: as §1
For assay [7], the system named is CHO. The assay can be described thus: Induction of apoptosis in CHO cells assessed as increase in sub-G0/G1 cell population at 1 uM after 49 hrs by propidium iodide staining based flow cytometry. Format: functional. The settings on record: Cricetulus griseus. In outline:
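CHO cells grown to confluence in α-MEM/10% FCS, serum-starved 48 h (0% FCS), then seeded at 2 × 10^5 cells/mL and repleted with 10% FCS. Continuously treated from repletion with 1 µM compound (10 µM etoposide, DMSO control) for various times. Propidium iodide DNA staining, flow cytometric phase distribution including sub-G0/G1.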

Assay [8] addresses DNA topoisomerase 2-alpha (Homo sapiens) (UniProt P11388). The assay can be described thus: Inhibition of full-length human recombinant topoisomerase 2-alpha assessed as conversion of […] DNA at 100 uM by ethidium bromide based gel-assay.

Active and inactive are the calls of the source. The rule behind the calls is not given here.

Chain of DNA topoisomerase 2-alpha (Homo sapiens) (P11388 whole entry): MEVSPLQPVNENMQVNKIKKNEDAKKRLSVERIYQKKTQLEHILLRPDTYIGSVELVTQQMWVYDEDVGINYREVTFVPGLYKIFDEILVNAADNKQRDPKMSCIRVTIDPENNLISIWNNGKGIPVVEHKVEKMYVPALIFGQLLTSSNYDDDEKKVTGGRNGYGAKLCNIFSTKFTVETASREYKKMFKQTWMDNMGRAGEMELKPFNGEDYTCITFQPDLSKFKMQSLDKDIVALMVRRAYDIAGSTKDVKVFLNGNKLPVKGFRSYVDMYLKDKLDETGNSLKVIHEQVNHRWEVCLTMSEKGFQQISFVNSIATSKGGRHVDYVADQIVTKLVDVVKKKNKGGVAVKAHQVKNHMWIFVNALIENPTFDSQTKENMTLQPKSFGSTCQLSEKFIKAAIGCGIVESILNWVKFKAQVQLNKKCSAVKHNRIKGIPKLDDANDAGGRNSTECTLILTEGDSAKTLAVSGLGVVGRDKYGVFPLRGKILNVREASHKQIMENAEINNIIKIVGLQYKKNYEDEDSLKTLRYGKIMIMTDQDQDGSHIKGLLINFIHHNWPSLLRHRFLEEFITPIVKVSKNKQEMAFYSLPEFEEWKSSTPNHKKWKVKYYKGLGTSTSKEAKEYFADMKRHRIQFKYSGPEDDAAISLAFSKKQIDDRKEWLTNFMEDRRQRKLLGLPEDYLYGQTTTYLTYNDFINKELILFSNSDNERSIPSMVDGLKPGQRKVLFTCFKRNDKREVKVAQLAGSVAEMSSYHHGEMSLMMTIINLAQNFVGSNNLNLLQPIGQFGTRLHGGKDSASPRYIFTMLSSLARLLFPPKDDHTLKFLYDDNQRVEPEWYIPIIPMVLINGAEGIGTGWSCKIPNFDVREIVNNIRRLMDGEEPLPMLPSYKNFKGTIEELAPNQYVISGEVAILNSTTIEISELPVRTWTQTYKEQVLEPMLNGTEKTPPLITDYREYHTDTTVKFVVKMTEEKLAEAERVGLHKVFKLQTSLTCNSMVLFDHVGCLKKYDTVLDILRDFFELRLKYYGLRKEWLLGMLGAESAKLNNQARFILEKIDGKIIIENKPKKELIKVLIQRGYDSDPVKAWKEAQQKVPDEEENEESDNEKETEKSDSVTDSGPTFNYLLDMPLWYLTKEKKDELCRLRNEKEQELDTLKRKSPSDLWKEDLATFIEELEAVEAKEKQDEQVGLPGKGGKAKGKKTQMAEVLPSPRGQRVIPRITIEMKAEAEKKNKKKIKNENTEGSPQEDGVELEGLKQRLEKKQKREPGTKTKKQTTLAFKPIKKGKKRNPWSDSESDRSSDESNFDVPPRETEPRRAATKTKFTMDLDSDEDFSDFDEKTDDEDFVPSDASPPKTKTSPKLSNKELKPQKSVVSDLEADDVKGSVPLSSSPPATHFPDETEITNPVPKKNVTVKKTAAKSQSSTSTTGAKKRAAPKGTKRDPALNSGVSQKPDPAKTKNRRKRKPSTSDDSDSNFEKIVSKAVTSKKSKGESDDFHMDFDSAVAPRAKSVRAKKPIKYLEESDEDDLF

With `COc1cc([C@@H]2c3cc4c(cc3[C@@H](NC(=O)CN3CCN(CCCCCCN5CCN(CC(=O)N[C@@H]6c7cc8c(cc7[C@@H](c7cc(OC)c(O)c(OC)c7)[C@H]7C(=O)OC[C@@H]76)OCO8)CC5)CC3)[C@H]3COC(=O)[C@H]23)OCO4)cc(OC)c1O`, in assay [1], the IC50 worked out at 880 nM. The figures for the growth at 0.005 µM with MCF7 and in the assay with BT-549 were 80% and 86%, respectively. Besides, the growth at 5 µM was 79% with MDA-MB-231 and 35% in the assay with A549. In addition, the growth at 50 µM in the assay on SF-539 was -38%.
Consider `COc1cc([C@@H]2c3cc4c(cc3[C@@H](NC(=O)CN3CCN(CCCCCCCCCCN5CCN(CC(=O)N[C@@H]6c7cc8c(cc7[C@@H](c7cc(OC)c(O)c(OC)c7)[C@H]7C(=O)OC[C@@H]76)OCO8)CC5)CC3)[C@H]3COC(=O)[C@H]23)OCO4)cc(OC)c1O`, for which the growth at 50 µM is -100% in the assay on SK-OV-3 and -44% in the assay on SN12C. Further, the 50% inhibitory concentration (IC50) in assay [1] is 114 nM. The values for the growth at 0.005 µM in the assay with MCF7 and in the assay with BT-549 were 90% and 94%, respectively. Also, the growth at 5 µM in the assay with MDA-MB-231 is -45%; in the assay on A549, -29%. Further, the Activity result in the assay on K562 [2] was “tde”. Also, the result with CHO [3], in the assay with K562 [4], in the assay on K562 [6] and in the assay on CHO [7] was Active. Besides, the “Inhibition of decatenation activity (qualitative)” value in [5] is “Active”. Moreover, in assay [8], the “Inhibition (qualitative activity call)” value is “Active”.

Source of the values: ChEMBL document CHEMBL3588757, “Structure-based design, synthesis and biological testing of piperazine-linked bis-epipodophyllotoxin etoposide analogs” (Bioorg Med Chem, 2015).
